T cruzi growth-1 – inhibitors of T. cruzi proliferation. T. cruzi beta-gal in NIH3T3, GalScreen luminescence, 90 h. inhibition, % at 8.34 µM. 77,000 compounds, 5.9% hits;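 active = mean inhibition above about 93%, with at least 55% of replicates each passing it, limit read from the data, passing the limit was not always enough; inconclusive = only one of those two conditions holds; inactive = neither condition holds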
Pf Dd2 inh – blocks growth of Plasmodium falciparum Dd2 parasites; activity change, % at 10 µM; P. falciparum Dd2 growth, SYBR Green, 72 h; active compounds read low; 94,000 compounds, 2.3% hits; in the data active = activity change below about -80%; inconclusive = no clear call, values can overlap the other calls
IDH1 mut inh – inhibitors of human IDH1 R132H. O75874. IDH1 R132H reductase, diaphorase/resazurin fluorescence, 60 min. inhibition, % at 10 µM. 70,000 compounds, 0.18% hits. AID 624101; in the data active = inhibition above about 34%; inconclusive = no clear call, values can overlap the other calls; inactive = below about 11%;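 also: 0% = DMSO and 100% = no enzyme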
KDM4C inh – inhibitors of human demethylase GASC-1 KDM4C. Q9H3R0. GST-KDM4C 2-372, H3K9me3 peptide, LANCE TR-FRET. inhibition, % at 12.5 µM. 96,000 compounds, 0.15% hits. AID 720574;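 active = mean replicate inhibition above about 25%, with at least 55% of replicates also reaching it, limit read from the data, passing the limit was not always enough; inconclusive = only one of those two conditions met; inactive = neither condition met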
Target sequence (Q9H3R0 2-372 limits assumed): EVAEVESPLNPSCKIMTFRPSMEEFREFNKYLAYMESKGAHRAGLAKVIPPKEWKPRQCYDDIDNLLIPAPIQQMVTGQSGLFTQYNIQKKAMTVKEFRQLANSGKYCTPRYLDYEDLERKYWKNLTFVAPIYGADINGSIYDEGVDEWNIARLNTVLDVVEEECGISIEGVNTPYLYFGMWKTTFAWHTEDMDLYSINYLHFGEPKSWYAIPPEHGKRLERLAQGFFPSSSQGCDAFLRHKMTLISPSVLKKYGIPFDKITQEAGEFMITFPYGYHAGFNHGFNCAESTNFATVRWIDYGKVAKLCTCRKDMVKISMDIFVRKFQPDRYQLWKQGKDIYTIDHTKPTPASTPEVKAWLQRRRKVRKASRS
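System – N-terminal GST-fused human GASC-1 (KDM4C) fragment, residues 2-372 · Input – enzyme final amount 10 nM · Technique – LANCE TR-FRET, Eu antibody, ULight-streptavidin, EDTA, ex 340 nm, em 618/671 nm · Medium – HEPES buffer, pH 7.5, plus ascorbate · Incubation – enzyme reaction 30 min, then detection 60 min, both room temperature · Reagent – H3K9me3 peptide with Fe(II)/2OG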
T cruzi growth-2 – blocks T. cruzi growth in NIH3T3 host cells. AID 651739. 5,600 compounds, 72% hits. inhibition, % at 8.35 µM. shares compounds with T cruzi growth-1. T. cruzi beta-gal in NIH3T3, GalScreen luminescence, 90 h;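 active = mean replicate inhibition above about 95% and at least 55% of replicates individually reaching it, limit read from the data; inconclusive = only one of the two criteria is met; inactive = neither criterion is met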
T cruzi growth-3 – Trypanosoma cruzi proliferation inhibition. shares compounds with T cruzi growth-1. T. cruzi beta-gal in NIH3T3, GalScreen luminescence, 90 h. inhibition, % at 2.09 µM. 5,600 compounds, 21% hits. AID 651740;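 active = mean inhibition above about 95%, with at least 55% of replicates also reaching it, limit read from the data; inconclusive = meets just one of the two conditions; inactive = meets neither condition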;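 also: plate controls were neutral control median for no effect and positive control median for full effect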
3T3 cytotox – kills mouse NIH/3T3 fibroblasts | shares compounds with T cruzi growth-1 | NIH/3T3 viability, CellTiter-Glo ATP luminescence, 90 h | cytotoxicity (signal decrease), % at 8.35 µM | 5,600 compounds, 14% hits;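 active = mean signal decrease across replicates above about 35% based on untreated-well scatter, with enough replicates individually passing, limit read from the data; inconclusive = no rule stated though some were filed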;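 also: 0% = median of neutral control wells and 100% = median of positive control wells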
NIH3T3 tox 2 – cytotoxicity in mouse NIH/3T3 fibroblasts | inhibition, % at 24.9 µM | NIH/3T3 viability, CellTiter-Glo ATP luminescence, 90 h | 5,600 compounds, 56% hits | shares compounds with T cruzi growth-1;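 active = mean loss of cell viability signal at or above a set limit, and enough replicates individually reaching it; inconclusive = meets only the mean limit or only the replicate share; inactive = meets neither condition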;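 also: 0% = median of neutral control wells and 100% = median of positive control wells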
* = called active by the depositor; ? = inconclusive; nt = not tested or not shown; ! = not active in a repeat. Rows were chosen to be rich in hits. Some 5.8% of all compounds tested hit in one or more screens of this group.

SMILES	T cruzi growth-1	Pf Dd2 inh	IDH1 mut inh	KDM4C inh	T cruzi growth-2	T cruzi growth-3	3T3 cytotox	NIH3T3 tox 2
C[C@H]1CN([C@@H](C)CO)S(=O)(=O)c2ccc(/C=C/c3ccccc3)cc2O[C@@H]1CN(C)C(=O)Nc1cc(F)ccc1F	nt	43	2	0	nt	nt	nt	nt
CC(C)NC(=O)Nc1ccc2c(c1)CC(=O)N([C@H](C)CO)C[C@H](C)[C@H](CN(C)Cc1ccc(Oc3ccccc3)cc1)O2	71	-42	1	0	nt	nt	nt	nt
N#CC1=C(N)N(c2ccccc2)NC1(C(F)(F)F)C(F)(F)F	nt	nt	1	nt	nt	nt	nt	nt
C[C@@H]1CCCCO[C@@H](CN(C)C(=O)Nc2ccc(C(F)(F)F)cc2)[C@H](C)CN([C@H](C)CO)C(=O)c2cc(NS(=O)(=O)c3ccc(Cl)cc3)ccc2O1	?	-38	5	-1	77	118*	-5	3
O=C(c1cccc(F)c1)N1CC[C@@H]2[C@@H](CO)Nc3ccc(-c4cccc(F)c4)cc3[C@@H]21	16	-20	nt	-2	nt	nt	nt	nt
O=C(C[C@@H]1CC[C@@H]2[C@H](COC[C@H](O)CN2Cc2cc(F)ccc2F)O1)N1CCc2ccccc2C1	100*	-60	nt	1	83	4	-15	20
CO[C@H]1CN(C)C(=O)c2cc(NC(=O)c3cccc(F)c3)ccc2OC[C@@H](C)N(C(C)=O)C[C@@H]1C	9	nt	0	1	nt	nt	nt	nt
O=C(C1CCC1)N1CCCCN2[C@@H](CO)[C@H](c3ccc(C#CC4CCCC4)cc3)[C@@H]2C1	98*	-26	nt	nt	104*	92	40*	105*
CO[C@H](CN(C)C(=O)Nc1ccc(C(F)(F)F)cc1)[C@@H](C)CN(Cc1ccccc1Cl)[C@@H](C)CO	101*	-50	0	-2	101*	77	47*	104*
C[C@@H]1CN([C@H](C)CO)S(=O)(=O)c2ccc(C#CC(C)(C)O)cc2O[C@H]1CN(C)C(=O)C1CC1	105*	8	nt	-2	45	8	29	42*
O=C(CCN1CCCCC1)N[C@H]1CC[C@H](CCn2cc(-c3ccc(F)cc3)nn2)O[C@H]1CO	-18	-10	0	13	nt	nt	nt	nt
CCC(=O)N1CC[C@@H]2[C@H]1c1cc(-c3ccc(F)cc3)ccc1N(C)[C@@H]2CO	101*	-9	nt	3	107*	66	8	24*
O=C(C[C@@H]1CC[C@H]2[C@@H](COC[C@H](O)CN2C(=O)Nc2ccc(Cl)c(Cl)c2)O1)NCc1ccc(Cl)cc1	84	-1	nt	-2	nt	nt	nt	nt
CCc1cnc(N2[C@H](CO)[C@H](c3ccc(C#CC(C)C)cc3)[C@@H]2C#N)s1	89	2	nt	2	nt	nt	nt	nt
Cc1ccccc1S(=O)(=O)N1CCCCN2[C@H](C1)[C@H](c1ccc(C#CCN(C)C)cc1)[C@@H]2CO	98*	-16	nt	5	110*	47	22	83*
C=CCOC(=O)[C@@H]1[C@H]2C(=O)O[C@H](c3ccccc3)[C@H](c3ccccc3)N2[C@H](c2ccc(OCCOC(=O)[C@@H]3C[C@@H]4C(=O)N[C@@H](CCCCNC(C)=O)C(=O)N4[C@@H]3c3ccc(O)cc3)cc2)[C@@]12C(=O)Nc1ccc(I)cc12	nt	nt	0	nt	nt	nt	nt	nt
C[C@H](CO)N1C[C@H](C)[C@@H](CN(C)C(=O)Nc2ccccc2)OCCCC[C@H](C)Oc2ccc(NC(=O)c3ccncc3)cc2C1=O	2	-26	8	-3	nt	nt	nt	nt
C[C@@H]1CN([C@H](C)CO)S(=O)(=O)c2ccc(/C=C/c3ccccc3)cc2O[C@H]1CN(C)Cc1ccc(C(=O)O)cc1	76	-28	11	0	nt	nt	nt	nt
CN(C)C(=O)c1cccc(-c2ccc3c(c2)[C@H]2[C@H](CCN2C(=O)c2ccccc2F)[C@@H](CO)N3)c1	101*	-49	nt	1	104*	51	-8	-14
COc1ccc2c3c(n(C)c2c1)[C@H](CO)N(C(=O)Cc1ccccn1)CC31CN(Cc2ccccn2)C1	nt	-24	nt	0	nt	nt	nt	nt
C[C@H](CO)N1C[C@H](C)[C@H](CN(C)C(=O)CN(C)C)Oc2cc(Br)ccc2S1(=O)=O	-79	22	-2	0	nt	nt	nt	nt
COc1ccc(C#Cc2ccc([C@H]3[C@@H](CO)N4CCCCN(C(=O)Nc5cccc(F)c5)C[C@H]34)cc2)cc1	66	?	nt	-3	nt	nt	nt	nt
C[C@H]1CN([C@@H](C)CO)C(=O)c2cc(NS(=O)(=O)c3ccccc3)ccc2O[C@H]1CN(C)Cc1ccc(C(F)(F)F)cc1	?	-65	0	0	106*	62	16	8
C[C@@H]1CCCCO[C@@H](CN(C)C(=O)c2ccccc2)[C@H](C)CN([C@H](C)CO)C(=O)c2cc(NC(=O)Nc3ccc(C(F)(F)F)cc3)ccc2O1	?	-57	nt	-1	103*	117*	-7	9
C[C@@H]1CCCCO[C@@H](CN(C)Cc2ccc(Cl)c(Cl)c2)[C@@H](C)CN([C@H](C)CO)C(=O)c2cc(NC(=O)Nc3cccc4ccccc34)ccc2O1	120*	-18	-1	1	103*	77	-13	-17
SMILES	T cruzi growth-1	Pf Dd2 inh	IDH1 mut inh	KDM4C inh	T cruzi growth-2	T cruzi growth-3	3T3 cytotox	NIH3T3 tox 2
O=C(C[C@H]1CC[C@H]2[C@@H](COC[C@@H](O)CN2C(=O)Nc2ccc(Cl)cc2)O1)NCCc1ccncc1	67	7	nt	-2	nt	nt	nt	nt
CN1c2ccc(-c3ccc(F)cc3)cc2[C@@H]2[C@@H](CCN2C(=O)C2CCOCC2)[C@H]1CO	105*	1	nt	0	105*	94	-8	12
C[C@H](CO)N1C[C@H](C)[C@@H](CN(C)S(=O)(=O)c2cccs2)OCCCC[C@H](C)Oc2ccc(NS(=O)(=O)c3ccc(Cl)cc3)cc2C1=O	102	-30	1	0	nt	nt	nt	nt
C[C@H](CO)N1C[C@H](C)[C@H](CN(C)S(=O)(=O)c2cccs2)Oc2ncc(C#Cc3ccccc3)cc2C1=O	119*!	-42	-1	-6	109*	67	24	16
C[C@H](CO)N1C[C@H](C)[C@@H](CN(C)Cc2ccc(-c3ccccc3)cc2)Oc2cc(C#CC(C)(C)O)ccc2S1(=O)=O	117*	-73	-1	0	95*	116*	114*	104*
O=S(=O)(c1cccs1)N1CCCCN2[C@H](CO)[C@H](c3ccc(-c4ccccc4)cc3)[C@@H]2C1	?	46	nt	-2	107*	81	15	2
CCCC#Cc1ccc2c(c1)O[C@H](CN(C)Cc1ccc3c(c1)OCO3)[C@H](C)CN([C@H](C)CO)S2(=O)=O	130*	?	-1	nt	100*	110*	6	104*
